Results on 1 compound are retold here after ChEMBL document CHEMBL4138058, “Design and synthesis of novel selective estrogen receptor degradation inducers based on the diphenylheptane skeleton” (Medchemcomm, 2017).

Series [1] concerns the target T1, Vitamin D3 receptor (Homo sapiens) (UniProt P11473).
T1 sequence (whole entry): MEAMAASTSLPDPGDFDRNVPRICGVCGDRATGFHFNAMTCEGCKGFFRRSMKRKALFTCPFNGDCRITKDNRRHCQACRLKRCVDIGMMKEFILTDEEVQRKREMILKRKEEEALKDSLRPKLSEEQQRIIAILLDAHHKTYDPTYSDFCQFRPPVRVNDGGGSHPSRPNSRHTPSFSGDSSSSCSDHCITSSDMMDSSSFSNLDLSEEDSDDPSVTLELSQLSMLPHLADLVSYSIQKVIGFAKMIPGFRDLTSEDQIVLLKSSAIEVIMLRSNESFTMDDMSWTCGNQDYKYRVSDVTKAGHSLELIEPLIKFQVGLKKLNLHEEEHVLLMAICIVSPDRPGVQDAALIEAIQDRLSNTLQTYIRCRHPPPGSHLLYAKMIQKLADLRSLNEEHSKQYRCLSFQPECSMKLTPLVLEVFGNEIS
Nature of the series: Downregulation of VDR expression in human MCF7 cells at 3 uM after 6 hrs in presence of proteasome inhibitor MG132 by Western blot method relative to lamin B. Format: cell-based. The essentials:
(§1)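 MCF-7 cells kept in DMEM with 10% FBS, kanamycin and 10 μg/mL insulin, then exposed to compounds for 6 h. Lysates made in SDS buffer (0.1 M Tris-HCl pH 8.0, 10% glycerol, 1% SDS), boiled, BCA-normalized and run on SDS-PAGE. Blots probed with anti-ERα, AR, AhR or VDR and β-actin or lamin B. Chemiluminescence quantified as target/loading-protein ratio; means ± S.E., n=3.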

Series [2] concerns the target T2, Estrogen receptor (Homo sapiens) (UniProt P03372).
T2 sequence (whole entry): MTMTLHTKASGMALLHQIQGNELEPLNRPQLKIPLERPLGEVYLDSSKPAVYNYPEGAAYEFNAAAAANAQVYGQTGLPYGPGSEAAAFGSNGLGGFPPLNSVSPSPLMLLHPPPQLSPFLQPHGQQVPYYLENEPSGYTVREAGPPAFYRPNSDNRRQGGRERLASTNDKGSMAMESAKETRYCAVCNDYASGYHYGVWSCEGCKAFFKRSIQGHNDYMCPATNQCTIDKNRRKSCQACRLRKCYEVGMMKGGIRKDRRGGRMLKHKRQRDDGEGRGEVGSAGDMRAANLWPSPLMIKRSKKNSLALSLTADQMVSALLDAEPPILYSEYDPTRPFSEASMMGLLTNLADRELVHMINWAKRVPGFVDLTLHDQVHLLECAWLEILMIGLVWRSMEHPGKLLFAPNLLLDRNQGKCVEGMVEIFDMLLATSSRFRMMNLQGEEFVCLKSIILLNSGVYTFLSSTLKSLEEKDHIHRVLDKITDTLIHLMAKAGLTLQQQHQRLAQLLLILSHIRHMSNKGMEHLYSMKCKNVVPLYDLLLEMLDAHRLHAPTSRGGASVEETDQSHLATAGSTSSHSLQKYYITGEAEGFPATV
Nature of the series: Downregulation of ERalpha expression in human MCF7 cells at 10 uM after 6 hrs by Western blot method relative to beta-actin. The class given is cell-based. An outline of the steps: as §1

The target in a further series is T3, Estrogen receptor (Homo sapiens, UniProt P03372).
T3 sequence (P03372 whole entry): T2 sequence (whole entry)
Nature of the series: Displacement of Fluormone ES2 Green from full-length untagged human ERalpha expressed in insect cells after 2 hrs by fluorescence polarization assay.

Series [3] deals with T1, Vitamin D3 receptor (Homo sapiens). Nature of the series: Downregulation of VDR expression in human MCF7 cells at 1 uM after 6 hrs in presence of proteasome inhibitor MG132 by Western blot method relative to lamin B. Format: cell-based. An outline of the steps: as §1
Series [4] concerns the target T4, Aryl hydrocarbon receptor (Homo sapiens, UniProt P35869).
T4 sequence (P35869 whole entry): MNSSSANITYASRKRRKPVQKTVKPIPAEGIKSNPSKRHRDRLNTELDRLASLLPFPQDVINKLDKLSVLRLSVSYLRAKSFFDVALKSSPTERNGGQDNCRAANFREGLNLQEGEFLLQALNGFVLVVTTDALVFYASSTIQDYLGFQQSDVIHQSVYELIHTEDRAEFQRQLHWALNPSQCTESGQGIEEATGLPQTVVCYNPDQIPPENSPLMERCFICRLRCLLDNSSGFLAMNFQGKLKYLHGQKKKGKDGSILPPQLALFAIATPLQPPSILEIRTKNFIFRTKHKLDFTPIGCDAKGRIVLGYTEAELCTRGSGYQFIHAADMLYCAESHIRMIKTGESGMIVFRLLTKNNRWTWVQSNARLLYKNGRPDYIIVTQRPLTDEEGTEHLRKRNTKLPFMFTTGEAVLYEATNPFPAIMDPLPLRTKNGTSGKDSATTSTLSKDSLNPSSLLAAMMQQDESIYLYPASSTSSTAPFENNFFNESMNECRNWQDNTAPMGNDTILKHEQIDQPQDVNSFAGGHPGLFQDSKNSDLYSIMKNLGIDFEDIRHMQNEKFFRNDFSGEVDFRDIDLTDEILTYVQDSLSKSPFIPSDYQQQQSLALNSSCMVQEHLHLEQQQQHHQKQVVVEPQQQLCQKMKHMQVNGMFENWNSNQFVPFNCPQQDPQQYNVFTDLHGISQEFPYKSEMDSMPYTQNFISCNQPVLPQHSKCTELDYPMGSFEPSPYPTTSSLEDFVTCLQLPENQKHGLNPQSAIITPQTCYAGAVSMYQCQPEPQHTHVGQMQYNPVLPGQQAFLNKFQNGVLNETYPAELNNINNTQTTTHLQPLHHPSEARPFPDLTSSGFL
Nature of the series: Downregulation of AhR expression in human MCF7 cells at 1 uM after 6 hrs in presence of proteasome inhibitor MG132 by Western blot method relative to lamin B. The class given is cell-based. Particulars: mcf7, 6 h. An outline of the steps: as §1

The target of series [5] is T4, Aryl hydrocarbon receptor. Nature of the series: Downregulation of AhR expression in human MCF7 cells at 3 uM after 6 hrs in presence of proteasome inhibitor MG132 by Western blot method relative to lamin B. Format: cell-based. The note with it: mcf7, 6 h. An outline of the steps:
as §1

Structures are written as SMILES.

`CCCCCCCCCCNCCOc1ccc(C(CCC)(CCC)c2ccc(O)c(C)c2)cc1C`: the Activity came to 83% in series [1]; 44% in series [2]; 98% in series [3]; 105% in series [4]; 99% in series [5]. For the same compound, the IC50 on Estrogen receptor was 4.9 nM.
